Assay: ITC: binding
Method in brief: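 25 × 10 μl injections of 50 μM full-length BclXL into a cell of 2 mM TOCL/DHPC bicelles (1:4 molar ratio, stirred 2 h at 37 °C in buffer). 25 °C; 50 mM buffer (acetate pH 4 to CAPS pH 10) with 100 mM NaCl, 1 mM EDTA and 5 mM β-mercaptoethanol. Buffer-titration heats subtracted. Kd and ΔH from a one-site fit; TΔS = ΔH − ΔG. ≥3 repeats.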

TΔS (pH 4, acetate, 25 °C, TΔS=ΔH-ΔG, ± SD, n at least 3): -53.73 ± 4.1 kcal/mol | ΔH (pH 4, acetate, 25 °C, ± SD, n at least 3): -63.00 ± 4.2 kcal/mol | ΔG (pH 4, acetate, 25 °C, ΔG=RTlnKd, ± SD, n at least 3): -9.26 ± 0.1 kcal/mol | binding to TOCL/DHPC bicelles, in words (pH 4-10): only under acidic conditions
Substance: full-length BclXL: Full-length human BclXL (residues 1-233), N-terminal His-tag, expressed in Escherichia coli

— paper PMC3483416 (Archives of biochemistry and biophysics, 2012)
